Results published in ChEMBL document CHEMBL4330056, “Synthesis and Cytotoxic and Antiviral Profiling of Pyrrolo- and Furo-Fused 7-Deazapurine Ribonucleosides” (J Med Chem, 2018).
Active and inactive are the calls of the source. No cut-off for these calls is given here.

Key:
Hepatitis C virus [1] = assay: Antiviral activity against Hepatitis C virus genotype 1b infected in human Huh-luc replicon cells after 3 days by luciferase assay; format: functional, organism-based, Hepacivirus hominis; settings: subtype 1b, 72 h
[2] = Cytotoxicity against human Hep2 cells assessed as reduction in cell viability after 3 days by CellTiter-Glo assay; format: cell-based; settings: HEp-2 cells
Hepatitis C virus [3] = assay: Antiviral activity against Hepatitis C virus genotype 2a infected in human Huh-luc replicon cells after 3 days by luciferase assay; format: functional, organism-based, Hepacivirus hominis; settings: subtype 2a, 72 h
BJ = assay: Antiproliferative activity against human BJ cells after 3 days by MTS assay; settings: 72 h
MRC5 = assay: Antiproliferative activity against human MRC5 cells after 3 days by MTS assay; settings: MRC5, 72 h
A549 = assay: Antiproliferative activity against human A549 cells after 3 days by MTS assay; format: functional, cell-based; settings: A549, 72 h
CCRF-CEM = assay: Antiproliferative activity against human CCRF-CEM cells after 3 days by MTS assay; format: functional, cell-based; settings: 72 h
[4] = Antiproliferative activity against human CEM-DNR-bulk cells after 3 days by MTS assay; settings: 72 h
HCT-116 [5] = assay: Antiproliferative activity against human HCT116 cells after 3 days by MTS assay; format: functional, cell-based; settings: HCT-116, 72 h
HCT-116 [6] = assay: Antiproliferative activity against p53 gene knocked out human HCT116 cells after 3 days by MTS assay; format: functional, cell-based; settings: HCT-116, 72 h
K562 = assay: Antiproliferative activity against human K562 cells after 3 days by MTS assay; format: functional, cell-based; settings: K562, 72 h
[7] = Antiproliferative activity against human K562-TAX cells after 3 days by MTS assay; format: functional, cell-based; settings: 72 h
U2OS = assay: Antiproliferative activity against human U2OS cells after 3 days by MTS assay; format: functional, cell-based; settings: 72 h
HL-60 = assay: Antiproliferative activity against human HL60 cells after 72 hrs by XTT assay; format: functional, cell-based; settings: HL-60, 72 h
HepG2 = assay: Antiproliferative activity against human HepG2 cells after 72 hrs by XTT assay; format: functional, cell-based; settings: HepG2, 72 h
HeLa S3 = assay: Antiproliferative activity against human HeLaS3 cells after 72 hrs by XTT assay; format: functional, cell-based; settings: HeLa S3, 72 h
Adenosine kinase [8] = target: T1, Adenosine kinase (Homo sapiens, UniProt P55263); assay: Substrate activity at recombinant human ADK assessed as compound phosphorylation at 50 uM after 20 mins in presence of [3H]-adenosine by UPLC; format: ADME
T1 sequence (P55263 whole entry): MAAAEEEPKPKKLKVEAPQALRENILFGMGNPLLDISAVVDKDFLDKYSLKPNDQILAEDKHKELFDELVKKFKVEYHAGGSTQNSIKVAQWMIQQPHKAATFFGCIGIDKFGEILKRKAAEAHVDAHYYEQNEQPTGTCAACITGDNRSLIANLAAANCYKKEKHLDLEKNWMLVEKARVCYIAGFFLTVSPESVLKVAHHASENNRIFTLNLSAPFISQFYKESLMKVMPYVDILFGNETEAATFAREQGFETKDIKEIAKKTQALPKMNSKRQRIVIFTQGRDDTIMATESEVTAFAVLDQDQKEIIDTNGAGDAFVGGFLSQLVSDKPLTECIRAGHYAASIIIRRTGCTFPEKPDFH

Adenosine kinase [9] = target: T1, Adenosine kinase; assay: Inhibition of recombinant human ADK using [3H]-adenosine as substrate after 20 mins by TLC scanner-based analysis relative to control
Method in brief: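 ADK inhibition: 50 μM adenosine substrate with 10 μM test compound and 97 ng enzyme, 20 min at 37 °C.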

Influenza A virus = assay: Antiviral activity against Influenza A virus (A/Mexico/4108/2009(H1N1)) infected in MDCK cells assessed as inhibited virus-induced cytopathic effect incubated for 2 days by XTT assay; format: functional, organism-based
Human orthopneumovirus = assay: Antiviral activity against Human respiratory syncytial virus A2 infected in Hep2 cells assessed as reduction in virus-induced cytopathic effect incubated for 4 days by CellTiter-Glo viability reagent based assay; format: functional, organism-based
Coxsackievirus B3 = assay: Antiviral activity against Human coxsackie B3 Nancy infected in human HeLa cells assessed as inhibited virus-induced cytopathic effect incubated for 2 days by XTT assay; format: functional, organism-based
Human alphaherpesvirus 1 = assay: Antiviral activity against human herpesvirus 1 HF infected in African green monkey Vero cells assessed as inhibited virus-induced cytopathic effect incubated for 3 days by XTT assay; format: functional, organism-based
dengue virus type 2 = assay: Antiviral activity against Dengue virus 2 Thailand/16681/84 infected in African green monkey Vero cells assessed as inhibition of virus replication incubated for 3 days by fluorescence microscopy; format: functional, organism-based

SMILES	EC50 (Hepatitis C virus [1]) [µM]	CC50 at 72 h [2] [µM]	EC50 (Hepatitis C virus [3]) [µM]	IC50 (BJ) [µM]	IC50 (MRC5) [µM]	IC50 (A549) [µM]	IC50 (CCRF-CEM) [µM]	IC50 [4] [µM]	IC50 (HCT-116 [5]) [µM]	IC50 (HCT-116 [6]) [µM]	IC50 (K562) [µM]	IC50 [7] [µM]	IC50 (U2OS) [µM]	IC50 (HL-60) [µM]	IC50 (HepG2) [µM]	IC50 (HeLa S3) [µM]	Activity (Adenosine kinase [8]) [%]	IC50 (Adenosine kinase [9]) [µM]	Activity (Influenza A virus)	Activity (Human orthopneumovirus)	also measured
Cn1ccc2c3c(-c4cc5ccccc5o4)ncnc3n([C@@H]3O[C@H](CO)[C@@H](O)[C@H]3O)c21	7.83	27.5 to 29.1	15.5	44.7	45.2	35.4	9.48	30.6	36.5	36.4	22.1	23	28.9	> 50	> 50	> 50	0	0.47	inactive	inactive	Activity (Coxsackievirus B3): inactive; Activity (Human alphaherpesvirus 1): inactive; Activity (dengue virus type 2): inactive
OC[C@H]1O[C@@H](n2c3ccoc3c3c(-c4ccoc4)ncnc32)[C@H](O)[C@@H]1O	0.78	> 44.4	> 44.4	0.52	> 50	> 50	0.21	> 50	12.1	10.7	0.42	9.78	0.64	1.92	6.71	13.1	38	> 10	inactive	inactive	Activity (Coxsackievirus B3): inactive; Activity (Human alphaherpesvirus 1): inactive; Activity (dengue virus type 2): inactive
OC[C@H]1O[C@@H](n2c3ccoc3c3c(-c4ccco4)ncnc32)[C@H](O)[C@@H]1O	0.17	> 44.4	> 44.4	> 50	> 50	> 50	0.45	> 50	> 50	> 50	7.03	7.01	4.21	2.55	> 50	> 50	34	3.94	inactive	inactive	Activity (Coxsackievirus B3): inactive; Activity (Human alphaherpesvirus 1): inactive; Activity (dengue virus type 2): inactive
CN(C)c1ncnc2c1c1occc1n2[C@@H]1O[C@H](CO)[C@@H](O)[C@H]1O	> 44.4	> 44.4	> 44.4	> 50	> 50	> 50	> 50	> 50	> 50	> 50	> 50	> 50	> 50	> 50	> 50	> 50	7	> 10	inactive	inactive	Activity (Coxsackievirus B3): inactive; Activity (Human alphaherpesvirus 1): inactive; Activity (dengue virus type 2): inactive
Cc1ncnc2c1c1ccn(C)c1n2[C@@H]1O[C@H](CO)[C@@H](O)[C@H]1O	> 44.4	> 44.4	> 44.4	> 50	> 50	> 50	> 50	> 50	> 50	> 50	> 50	> 50	> 50	> 50	> 50	> 50	0	> 10	inactive	inactive	Activity (Coxsackievirus B3): inactive; Activity (Human alphaherpesvirus 1): inactive; Activity (dengue virus type 2): inactive
Cn1ccc2c1c1c(Cl)ncnc1n2[C@@H]1O[C@H](CO)[C@@H](O)[C@H]1O	0.37	> 44.4	0.06	1.2	50	2.99	0.06	50	0.17	0.15	0.18	50	0.62	0.06	0.16	0.57	77	> 10	inactive	inactive	Activity (Coxsackievirus B3): inactive; Activity (Human alphaherpesvirus 1): inactive; Activity (dengue virus type 2): inactive
Cn1ccc2c1c1c(N)ncnc1n2[C@@H]1O[C@H](CO)[C@@H](O)[C@H]1O	0.46	40.9 to 44.4	0.22	> 50	> 50	> 50	50	> 50	> 50	> 50	> 50	> 50	50	2.29	> 50	> 50	68	> 10	inactive	inactive	Activity (Coxsackievirus B3): inactive; Activity (Human alphaherpesvirus 1): inactive; Activity (dengue virus type 2): inactive
Cn1ccc2c3c(Cl)ncnc3n([C@@H]3O[C@H](CO)[C@@H](O)[C@H]3O)c21	36.4	> 44.4	> 44.4	> 50	> 50	> 50	> 50	> 50	> 50	> 50	> 50	> 50	> 50	> 50	> 50	> 50	0	> 10	inactive	inactive	Activity (Coxsackievirus B3): inactive; Activity (Human alphaherpesvirus 1): inactive; Activity (dengue virus type 2): inactive
CC(C)C(=O)OC[C@H]1O[C@@H](n2ccc(N)nc2=O)[C@](C)(F)[C@@H]1OC(=O)C(C)C [MERICITABINE]	–	> 44.4	–	–	–	–	–	–	–	–	–	–	–	–	–	–	–	–	–	–	–
Cn1ccc2c3c(-c4ccco4)ncnc3n([C@@H]3O[C@H](CO)[C@@H](O)[C@H]3O)c21	0.34	2.63 to 16.4	0.77	5.36	5.89	5.73	1.36	2.17	3.82	4.01	4.03	2.4	3.49	3	> 50	2.97	0	3.58	inactive	inactive	Activity (Coxsackievirus B3): inactive; Activity (Human alphaherpesvirus 1): inactive; Activity (dengue virus type 2): inactive
Cn1ccc2c1c1c(-c3cc4ccccc4o3)ncnc1n2[C@@H]1O[C@H](CO)[C@@H](O)[C@H]1O	1.6	26.9 to 44.4	32.5	> 50	> 50	> 50	16.5	29.8	46.2	47.5	> 50	29.3	43.9	> 50	> 50	> 50	0	0.3	inactive	inactive	Activity (Coxsackievirus B3): inactive; Activity (Human alphaherpesvirus 1): inactive; Activity (dengue virus type 2): inactive
Nc1ncnc2c1ncn2[C@@H]1O[C@H](CO)[C@@H](O)[C@H]1O [ADENOSINE]	–	–	–	–	–	–	–	–	–	–	–	–	–	–	–	–	73	–	–	–	–
